# Bioassay records deposited in PubChem BioAssay by several laboratories.
# An excerpt weighted towards active compounds, which were near 6.6% of everything screened.
# HER2 expr 66K – inhibitors of Her2 protein expression, primary screen, SKBR-3 cells, AlphaScreen, 66K library; HER2 level % of control, % at 10 µM; 0.69% of 65,000 active; Receptor tyrosine-protein kinase erbB-2 (Homo sapiens), P04626; SKBR-3 HER2 protein level, 18-24 h; active compounds read low;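 active = HER2 level under 5% of the carrier-only control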;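 also: 100% = DMSO carrier and 0% = 500 nM PU-H71 HSP90 inhibitor; lower value means stronger loss of Her2 protein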
# Target sequence (P04626 whole entry, looked up): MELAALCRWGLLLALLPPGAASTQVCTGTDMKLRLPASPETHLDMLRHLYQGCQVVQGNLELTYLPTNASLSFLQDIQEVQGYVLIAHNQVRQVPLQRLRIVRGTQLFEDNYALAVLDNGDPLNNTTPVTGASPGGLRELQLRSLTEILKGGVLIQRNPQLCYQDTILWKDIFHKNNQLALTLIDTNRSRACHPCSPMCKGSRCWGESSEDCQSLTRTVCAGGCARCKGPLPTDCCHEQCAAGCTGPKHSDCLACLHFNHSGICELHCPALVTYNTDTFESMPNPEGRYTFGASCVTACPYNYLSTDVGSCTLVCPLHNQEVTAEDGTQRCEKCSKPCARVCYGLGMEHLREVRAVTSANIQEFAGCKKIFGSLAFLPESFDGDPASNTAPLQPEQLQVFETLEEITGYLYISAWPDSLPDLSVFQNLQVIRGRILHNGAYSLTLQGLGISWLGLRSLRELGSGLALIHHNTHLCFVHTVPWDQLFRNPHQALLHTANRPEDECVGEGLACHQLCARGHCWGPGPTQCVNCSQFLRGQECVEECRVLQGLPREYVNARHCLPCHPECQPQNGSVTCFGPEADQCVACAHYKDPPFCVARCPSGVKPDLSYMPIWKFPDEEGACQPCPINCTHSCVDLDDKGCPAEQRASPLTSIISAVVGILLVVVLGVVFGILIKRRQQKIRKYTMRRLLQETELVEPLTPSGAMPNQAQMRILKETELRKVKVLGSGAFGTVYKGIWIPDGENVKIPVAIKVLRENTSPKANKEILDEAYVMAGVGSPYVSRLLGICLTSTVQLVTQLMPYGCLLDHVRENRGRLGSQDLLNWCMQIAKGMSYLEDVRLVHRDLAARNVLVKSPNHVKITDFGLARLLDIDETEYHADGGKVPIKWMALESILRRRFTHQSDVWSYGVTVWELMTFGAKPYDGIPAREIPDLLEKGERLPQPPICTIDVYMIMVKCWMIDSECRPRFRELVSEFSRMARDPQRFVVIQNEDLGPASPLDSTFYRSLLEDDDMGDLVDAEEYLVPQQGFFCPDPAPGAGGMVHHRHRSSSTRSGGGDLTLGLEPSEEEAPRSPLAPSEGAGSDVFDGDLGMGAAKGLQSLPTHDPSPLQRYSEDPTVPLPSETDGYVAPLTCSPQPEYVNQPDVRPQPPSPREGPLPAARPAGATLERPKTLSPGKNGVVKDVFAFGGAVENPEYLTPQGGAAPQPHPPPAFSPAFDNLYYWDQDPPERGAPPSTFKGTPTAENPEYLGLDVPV
# JNK3 blocker – JNK3 kinase activity inhibitors, primary screen, biochemical, human, purified enzyme; AID 746, 2007; Mitogen-activated protein kinase 10 (Homo sapiens), P53779; 0.61% of 60,000 active; inhibition, % at 8 µM; HTS; in the data active = inhibition above about 17%;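 also: 0% = DMSO and 100% = reference inhibitor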
# BAP1 inh – inhibitors of BAP1 deubiquitinase, primary screen, biochemical, Ub-AMC fluorescence, kinetic; recombinant BAP1, Ub-AMC hydrolysis fluorescence kinetic; active compounds read low; 0.48% of 72,000 active; calls only at 20 µM; AID 436, 2006;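 active = activity remaining at or below 50% of control, provided the compound also passes the data quality filters; inactive = the rest, including low values that fail the filters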;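 also: 100% = DMSO wells rate and 0% = substrate alone blank rate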
# M1 agonist – M1 muscarinic receptor agonists, primary screen, CHO-M1 cells, Fluo-4 calcium, agonist mode; Fluo-4 calcium fluorescence; active compounds read high; B-score at 10 µM; 3% of 64,000 active; AID 626, 2007;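 active = fluorescence rise, raw or as B-score row- and column-corrected plate score, outside the 99.7% band of its plate's samples, either direction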
# M1 antagonist – antagonists of rat M1 muscarinic receptor; B-score at 10 µM; CHO-M1 cells, Fluo-4 calcium, ACh EC80 antagonist mode; active compounds read low; 3.4% of 64,000 active; Muscarinic acetylcholine receptor M1 (Rattus norvegicus), P08482; AID 628, 2007;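 active = calcium fluorescence response, raw or row-and-column corrected B-score, differing from the plate sample mean either way at a set confidence level, mostly lower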
# HEK293 NFkB inh – inhibitors of PMA/ionomycin-induced NF-kB reporter, primary screen, antigen receptor NF-kB inhibitor project, cell-based, HEK-293 luciferase reporter, luminescence; AID 465, 2006; 0.21% of 62,000 active; inhibition, % at 3 µM; HEK-293 NF-kB luciferase reporter;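 active = inhibition above the mean of all tested compounds plus 3 SD, cut at about 40% in these data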;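 also: 0% = stimulated DMSO wells and 100% = 10 µM reference inhibitor 5653914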
#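 Reagent: PMA plus ionomycin mix as NF-kB-activating stimulus. Assay system: NF-kB luciferase reporter HEK-293 cells. Technique: luminescence from luciferase substrate reagent. Incubation: 1 h compound pre-incubation, 16 h PMA/ionomycin at 37 °C. Benchmarks: DMSO only as uninhibited control, 10 µM reference inhibitor as full inhibition. Repeats: tested once.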
# M1 antag confirm – rat M1 muscarinic receptor antagonists, confirmation, CHO cells, Fluo-4 calcium, duplicate | ACh EC80 antagonism; active compounds read low | calcium response (max-min fluorescence) at 10 µM | shares compounds with M1 antagonist | 43% of 1,700 active;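 active = calcium response below the same-plate mean of wells given acetylcholine alone at its 80%-effect dose, minus 3 SD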;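 also: raw fluorescence intensity difference in arbitrary instrument units and not normalized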
# mGluR4 antag – human mGluR4 response to M1 antagonist hits, M1 allosteric modulator project, cell-based, antagonist mode, secondary assay 1; shares compounds with M1 antagonist; CHO-mGluR4 calcium flux, Fluo-4 fluorescence, glutamate EC80; active compounds read low; fluorescence response (max-min) at 10 µM; 0.9% of 1,700 active; AID 678, 2007;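 active = fluorescence response below the plate's average for near-maximal glutamate wells, less 3 SD of those wells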;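 also: raw unnormalized fluorescence span taken in the window right after glutamate addition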
# * marks the source's active call; other numbers are inactive results; i = inactive; nt = not tested or not shown.
SMILES,HER2 expr 66K,JNK3 blocker,BAP1 inh,M1 agonist,M1 antagonist,HEK293 NFkB inh,M1 antag confirm,mGluR4 antag
Cc1ccc2[nH]c3c(c2c1)CN(C(=O)CN1CCSCC1)CC3,88,-5,i,1.4,-3.1*,1,476,223
Cc1c(Cl)ccc2c1NC(=O)[C@]21N[C@@H](CCC(N)=O)[C@H]2C(=O)N(c3ccc(F)cc3)C(=O)[C@H]21,75,-4,i,nt,nt,7,nt,nt
Cc1ccccc1OCC(=O)OC(C)CN1CCN(C)CC1 (configuration not stated),114,0,i,0.32,-5.5*,18,641,246
O=C(Nc1ccc(Cl)c(Cl)c1)N1CCC(N2CCCCC2)CC1,104,-2,i,-0.15,-2.5*,20,407,208
O=C(Nc1cccc([N+](=O)[O-])c1)C1C2C3CCC(C3)C12 (configuration not stated),nt,nt,i,nt,nt,nt,nt,nt
Cc1ccc(N2C(=O)CC(Cn3nc(C)cc3C)C2=O)cc1 (configuration not stated),78,3,nt,-1,0.32,nt,nt,nt
CN(C)S(=O)(=O)c1cccc(CSc2cccc[n+]2[O-])c1,120,9,i,0.77,-2.2*,6,666,184
CCNC(=O)c1cc2c(=O)n3cccc(C)c3nc2n(Cc2ccc(C)cc2)c1=N,83,0,i,0.79,-2.9*,17,609,198
CN(C1CCCCC1)S(=O)(=O)c1ccc(S(=O)(=O)N2CCCC2)cc1,82,-2,i,0.3,-3.3*,7,327*,236
O=C(CN1CCC(NC(=O)Nc2ccccc2-c2ccccc2)CC1)NCc1ccco1,61,0,i,-1.4,-4*,16,215*,197
CCN(CCNS(=O)(=O)c1ccc2[nH]c(=O)sc2c1)c1ccccc1,79,-5,i,-2.1,-2.4*,20,601,156*
CN(C(=O)c1cc2n(n1)C(C(F)(F)F)CC(c1ccco1)N2)c1ccccc1 (configuration not stated),74,2,i,1.1,-2.9*,16,662,230
O=S(=O)(NCCc1ccccc1F)c1cccc(S(=O)(=O)N2CCOCC2)c1,88,nt,i,-1.2,-0.32,8,nt,nt
Cc1ccc(Nc2c3c(nc4ncnn24)CCC3)cc1,63,nt,i,-0.73,0.8,14,nt,nt
Cc1ccc2oc(-c3ccc(Cl)c(NC(=O)c4cccc(Cl)c4)c3)nc2c1,nt,nt,i,nt,nt,nt,nt,nt
Cc1ccc(-c2nc(CSCC(=O)N3CCCC3)c(C)o2)cc1,103,-3,i,0.58,-0.0082,21,nt,nt
Cc1ccc(C2/C(=C(\O)c3c(C)nc4ccccn34)C(=O)C(=O)N2CCCN(C)C)o1 (configuration not stated),95,6,i,-0.35,-0.2,14,nt,nt
CCOCCc1nnc(NC(=O)c2cccs2)s1,69,9,i,-0.13,-0.37,5,nt,nt
S=c1[nH]nc(-c2ccc(Br)cc2)n1Cc1ccco1,114,0,i,-0.094,-10*,-10,326*,227
CS(=O)CSc1nc2c(cc1C#N)CCCC2 (configuration not stated),78,8,i,-0.2,-9.3*,-8,260*,203
Cc1ccc(NC2OC(CO)C(O)C(O)C2O)c([N+](=O)[O-])c1 (configuration not stated),nt,nt,i,nt,nt,nt,nt,nt
Cc1cc(C)n(-c2c(F)c(F)c(CN3CCCCC3)c(F)c2F)n1,72,-5,i,0.028,-2.5*,nt,640,187
CCN(CC)c1ccc(-c2nc3cnccc3n2C)cc1,98,-10,i,0.14,-14*,-16,64*,253
Cc1cc(C)n2nc(SCC(=O)c3ccccc3)nc2n1,90,-2,i,0.24,-0.016,-2,nt,nt
O=C(Nc1nc2ccc([N+](=O)[O-])cc2s1)c1ccc(C(=O)c2ccccc2)cc1,nt,nt,i,nt,nt,nt,nt,nt
SMILES,HER2 expr 66K,JNK3 blocker,BAP1 inh,M1 agonist,M1 antagonist,HEK293 NFkB inh,M1 antag confirm,mGluR4 antag
CCCc1[nH]nc2c1C(c1ccncc1)C(C#N)=C(N)O2 (configuration not stated),88,4,i,0.096,-3.7*,4,590,227
CCOC(=O)c1[nH]c2ccc(OC)cc2c1NC(=O)CCN1CCC(C)CC1,88,1,i,0.26,-1.5*,nt,426*,221
COc1ccc2cc(CN(Cc3ccco3)Cc3nnnn3C3CCCCC3)c(=O)[nH]c2c1,76,-6,i,0.42,-0.0034,8,nt,nt
O=C(Nc1ccc(N2CCOCC2)c(Cl)c1)c1ccco1,118,-4,i,0.79,0.038,-30,nt,nt
COc1ccc(Cc2cnc(NC(=O)c3cccc([N+](=O)[O-])c3)s2)cc1,nt,nt,i,nt,nt,nt,nt,nt
COc1ccc(CCn2c(=N)c(C(=O)NCc3ccco3)cc3c(=O)n4ccccc4nc32)cc1,110,1,i,0.7,-2.7*,nt,540,229
CCc1ccc(S(=O)(=O)Nc2cc(Br)c3oc(C)c(C(C)=O)c3c2)cc1,nt,nt,i,nt,nt,nt,nt,nt
O=C(NCc1nnc(SCC(=O)N2CCCC2)o1)c1ccccc1F,117,nt,i,-0.5,-1.1,15,nt,nt
C=CCc1ccc(OCCCCCN2CCOCC2)c(OC)c1,120,-7,i,0.7,-7*,12,102*,227
COC(=O)c1ccccc1NC(=O)Cn1cnc2c(cnn2-c2ccccc2)c1=O,75,3,i,-1.7,-0.052,6,nt,nt
CCOC(=O)c1c(NC(=O)c2nc3n(n2)C(C(F)F)CC(C)N3)sc2c1CCCC2 (configuration not stated),101,9,nt,0.43,-5.7*,11,647,238
Clc1cccc(OCOCOc2cccc(Cl)c2)c1,nt,nt,i,nt,nt,nt,nt,nt
COc1ccc(C2CC(=O)C3=C(C2)Nc2ccccc2NC3c2ccc(C)s2)cc1 (configuration not stated),nt,nt,i,nt,nt,nt,nt,nt
